Source: ChEMBL document CHEMBL1166003, “Triterpene glycosides from Curculigo orchioides and their cytotoxic activity” (J Nat Prod, 2010)
pIC50: −log10 of the molar value. Calls of active or inactive are those of the source. The rule behind the calls is not given here.

Experiments:
[1] = test system: HL-60; assay: Cytotoxicity against human HL60 cells at 20 uM after 72 hrs by MTT assay; type: functional, cell-based
[2] = test system: HL-60; assay: Cytotoxicity against human HL60 cells after 72 hrs by MTT assay; type: functional, cell-based; settings: HL-60, 72 h
How it was run: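 HL-60 (JCRB 0085) kept in RPMI 1640 with 10% heat-inactivated FBS, penicillin/streptomycin, 37 °C, 5% CO2. Seeded at 4 × 10^4 cells/mL, preincubated 24 h, then dosed from EtOH-H2O (1:1) to final 0.01-20 µg/mL; vehicle-only controls. After 72 h, modified MTT read-out: MTT 4 h, centrifugation, formazan dissolved in DMSO, A550. Triplicate; IC50 taken as 50% reduction of viable cells.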

[3] = test system: MCF7; assay: Growth inhibition of human MCF7 cells after 48 hrs by SRB assay; type: functional; settings: MCF7, 48 h
How it was run: (§1)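 Part of a 39-line human cancer cell panel, run by a modified NCI method. Cells were plated at suitable density in RPMI 1640 with 5% FBS and left to attach overnight before compound addition. Read-out was GI50.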

[4] = Growth inhibition of human HBC4 cells after 48 hrs by SRB assay; type: functional; settings: HBC4, 48 h; how it was run: as §1
[5] = test system: OVCAR-8; assay: Growth inhibition of human OVCAR8 cells after 48 hrs by SRB assay; type: functional; settings: OVCAR-8, 48 h; how it was run: as §1
[6] = test system: MKN-74; assay: Growth inhibition of human MKN74 cells after 48 hrs by SRB assay; type: functional; settings: MKN-74, 48 h; how it was run: as §1
[7] = test system: KM12; assay: Growth inhibition of human KM12 cells after 48 hrs by SRB assay; type: functional; settings: KM12, 48 h; how it was run: as §1
[8] = test system: OVCAR-3; assay: Growth inhibition of human OVCAR-3 cells after 48 hrs by SRB assay; type: functional; settings: OVCAR-3, 48 h; how it was run: as §1
[9] = test system: SNB-75; assay: Growth inhibition of human SNB75 cells after 48 hrs by SRB assay; type: functional; settings: SNB-75, 48 h; how it was run: as §1
[10] = test system: OVCAR-4; assay: Growth inhibition of human OVCAR4 cells after 48 hrs by SRB assay; type: functional; settings: OVCAR-4, 48 h; how it was run: as §1
[11] = Growth inhibition of human HBC5 cells after 48 hrs by SRB assay; type: functional; settings: HBC5, 48 h; how it was run: as §1
[12] = test system: LOX IMVI; assay: Growth inhibition of human LOXIMVI cells after 48 hrs by SRB assay; type: functional; how it was run: as §1
[13] = test system: NCI-H522; assay: Growth inhibition of human NCI-H522 cells after 48 hrs by SRB assay; type: functional; settings: NCI-H522, 48 h; how it was run: as §1
[14] = Growth inhibition of human BSY1 cells after 48 hrs by SRB assay; type: functional; settings: BSY-1, 48 h; how it was run: as §1
[15] = test system: MKN-28; assay: Growth inhibition of human MKN28 cells after 48 hrs by SRB assay; type: functional; settings: MKN-28, 48 h; how it was run: as §1
[16] = test system: SF-539; assay: Growth inhibition of human SF539 cells after 48 hrs by SRB assay; type: functional; settings: SF-539, 48 h; how it was run: as §1
[17] = test system: SNB-78; assay: Growth inhibition of human SNB78 cells after 48 hrs by SRB assay; type: functional; settings: SNB-78, 48 h; how it was run: as §1
[18] = test system: SF-295; assay: Growth inhibition of human SF295 cells after 48 hrs by SRB assay; type: functional; settings: SF-295, 48 h; how it was run: as §1
[19] = test system: NCI-H226; assay: Growth inhibition of human NCI-H226 cells after 48 hrs by SRB assay; type: functional; settings: NCI-H226, 48 h; how it was run: as §1
[20] = test system: DU-145; assay: Growth inhibition of human DU145 cells after 48 hrs by SRB assay; type: functional; settings: DU-145, 48 h; how it was run: as §1
[21] = test system: SK-OV-3; assay: Growth inhibition of human SKOV3 cells after 48 hrs by SRB assay; type: functional; settings: SK-OV-3, 48 h; how it was run: as §1
[22] = test system: U-251; assay: Growth inhibition of human U251 cells after 48 hrs by SRB assay; type: functional; settings: U-251, 48 h; how it was run: as §1
[23] = test system: MKN-45; assay: Growth inhibition of human MKN45 cells after 48 hrs by SRB assay; type: functional; settings: MKN-45, 48 h; how it was run: as §1
[24] = test system: SF-268; assay: Growth inhibition of human SF268 cells after 48 hrs by SRB assay; type: functional; settings: SF-268, 48 h; how it was run: as §1
[25] = test system: DMS-273; assay: Growth inhibition of human DMS273 cells after 48 hrs by SRB assay; type: functional; settings: DMS-273, 48 h; how it was run: as §1
[26] = test system: NCI-H23; assay: Growth inhibition of human NCI-H23 cells after 48 hrs by SRB assay; type: functional; settings: NCI-H23, 48 h; how it was run: as §1
[27] = Growth inhibition of human RXF631L cells after 48 hrs by SRB assay; type: functional; settings: RXF 631, 48 h; how it was run: as §1
[28] = test system: PC-3; assay: Growth inhibition of human PC3 cells after 48 hrs by SRB assay; type: functional; settings: PC-3, 48 h; how it was run: as §1
[29] = test system: MKN-7; assay: Growth inhibition of human MKN7 cells after 48 hrs by SRB assay; type: functional; settings: MKN-7, 48 h; how it was run: as §1
[30] = test system: HCT-15; assay: Growth inhibition of human HCT15 cells after 48 hrs by SRB assay; type: functional; settings: HCT-15, 48 h; how it was run: as §1
[31] = test system: HCT-116; assay: Growth inhibition of human HCT116 cells after 48 hrs by SRB assay; type: functional; settings: HCT-116, 48 h; how it was run: as §1
[32] = test system: HT-29; assay: Growth inhibition of human HT-29 cells after 48 hrs by SRB assay; type: functional; settings: HT-29, 48 h; how it was run: as §1
[33] = test system: HCC 2998; assay: Growth inhibition of human HCC2998 cells after 48 hrs by SRB assay; type: functional; settings: HCC 2998, 48 h; how it was run: as §1
[34] = test system: DMS-114; assay: Growth inhibition of human DMS114 cells after 48 hrs by SRB assay; type: functional; settings: DMS-114, 48 h; how it was run: as §1
[35] = test system: MDA-MB-231; assay: Growth inhibition of human MDA-MB-231 cells after 48 hrs by SRB assay; type: functional; settings: MDA-MB-231, 48 h; how it was run: as §1
[36] = test system: A549; assay: Growth inhibition of human A549 cells after 48 hrs by SRB assay; type: functional; settings: A549, 48 h; how it was run: as §1
[37] = test system: ACHN; assay: Growth inhibition of human ACHN cells after 48 hrs by SRB assay; type: functional; how it was run: as §1
[38] = Growth inhibition of human MKN1 cells after 48 hrs by SRB assay; type: functional; settings: MKN-1, 48 h; how it was run: as §1
[39] = test system: St-4; assay: Growth inhibition of human St-4 cells after 48 hrs by SRB assay; type: functional; settings: St-4, 48 h; how it was run: as §1
[40] = test system: OVCAR-5; assay: Growth inhibition of human OVCAR5 cells after 48 hrs by SRB assay; type: functional; settings: OVCAR-5, 48 h; how it was run: as §1
[41] = test system: NCI-H460; assay: Growth inhibition of human NCI-H460 cells after 48 hrs by SRB assay; type: functional; settings: NCI-H460, 48 h; how it was run: as §1

CC(C)C(=O)CC[C@@H](C)[C@H]1[C@@H](O)C[C@@]2(C)[C@@H]3CC[C@H]4C(C)(C)[C@@H](O[C@@H]5O[C@H](CO)[C@@H](O)[C@H](O)[C@H]5O[C@@H]5O[C@@H](C)[C@H](O)[C@@H](O[C@@H]6O[C@H](CO)[C@@H](O)[C@H](O)[C@H]6O)[C@H]5O)CC[C@@]45C[C@@]35C[C@H](O)[C@]12C
inhibition [1]: inactive

CC(C)C(=O)CC[C@@H](C)[C@H]1[C@@H](O)C[C@@]2(C)[C@@H]3CC[C@H]4C(C)(C)[C@@H](O[C@@H]5O[C@H](CO)[C@@H](O)[C@H](O)[C@H]5O[C@@H]5O[C@H](CO)[C@@H](O)[C@H](O)[C@H]5O)CC[C@@]45C[C@@]35C[C@H](O)[C@]12C
inhibition [1]: inactive

CC(C)C(=O)CC[C@@H](C)[C@H]1[C@@H](O)C[C@@]2(C)[C@@H]3CC[C@H]4C(C)(C)[C@@H](O[C@@H]5O[C@H](CO)[C@@H](O)[C@H](O)[C@H]5O)CC[C@@]45C[C@@]35C[C@H](O)[C@]12C
pIC50 [2]: 5.05

CC(C)C(=O)CC[C@@H](C)[C@H]1[C@@H](O)C[C@@]2(C)[C@@H]3CC[C@H]4C(C)(C)[C@@H](O)CC[C@@]45C[C@@]35C[C@H](O)[C@]12C
GI50 [3]: 3.8 µM | GI50 [4]: 3.16 µM | GI50 [5]: 1.55 µM | GI50 [6]: 2.19 µM | GI50 [7]: 6.17 µM | GI50 [8]: 3.24 µM | GI50 [9]: 3.8 µM | GI50 [10]: 2.4 µM | GI50 [11]: 2.88 µM | GI50 [12]: 1.55 µM | GI50 [13]: 2.88 µM | GI50 [14]: 1.95 µM | GI50 [15]: 2.04 µM | GI50 [16]: 2.14 µM | GI50 [17]: 5.01 µM | GI50 [18]: 2.09 µM | GI50 [19]: 2.75 µM | GI50 [20]: 2.09 µM | GI50 [21]: 4.79 µM | GI50 [22]: 2.19 µM | GI50 [23]: 64.6 µM | GI50 [24]: 1.38 µM | GI50 [25]: 2.09 µM | GI50 [26]: 3.09 µM | GI50 [27]: 1.78 µM | GI50 [28]: 14.8 µM | GI50 [29]: 1.91 µM | GI50 [30]: 3.47 µM | GI50 [31]: 2.4 µM | GI50 [32]: 3.31 µM | GI50 [33]: 16.6 µM | pIC50 [2]: 5.74 | GI50 [34]: 1.78 µM | GI50 [35]: 2 µM | GI50 [36]: 2.69 µM | GI50 [37]: 2 µM | GI50 [38]: 2.57 µM | GI50 [39]: 2.75 µM | GI50 [40]: 4.79 µM | GI50 [41]: 2.24 µM

CC(C)C(=O)CC[C@@H](C)[C@H]1[C@@H](O)C[C@@]2(C)[C@@H]3CC[C@H]4C(C)(C)[C@@H](O[C@@H]5O[C@H](CO[C@@H]6O[C@H](CO)[C@@H](O)[C@H](O)[C@H]6O)[C@@H](O)[C@H](O)[C@H]5O)CC[C@@]45C[C@@]35C[C@H](O)[C@]12C
inhibition [1]: inactive

CC(C)C(=O)CC[C@@H](C)[C@H]1[C@@H](O)C[C@@]2(C)[C@@H]3CC[C@H]4C(C)(C)[C@@H](O[C@@H]5O[C@H](CO)[C@@H](O)[C@H](O)[C@H]5O[C@@H]5O[C@@H](C)[C@H](O)[C@@H](O)[C@H]5O)CC[C@@]45C[C@@]35C[C@H](O)[C@]12C
inhibition [1]: inactive

CC(C)C(=O)CC[C@@H](C)[C@H]1[C@@H](O)C[C@@]2(C)[C@@H]3CC[C@H]4C(C)(C)[C@@H](O[C@@H]5O[C@H](CO)[C@@H](O)[C@H](O)[C@H]5O[C@@H]5O[C@H](CO)[C@@H](O)[C@H](O[C@@H]6O[C@H](CO)[C@@H](O)[C@H](O)[C@H]6O)[C@H]5O)CC[C@@]45C[C@@]35C[C@H](O)[C@]12C
inhibition [1]: inactive
